Experiments:
[1] = biological target: Epidermal growth factor receptor (Homo sapiens, UniProt P00533)
[2] = biological target: T1, Receptor tyrosine-protein kinase erbB-2 (Homo sapiens, UniProt P04626); assay: Inhibition of human recombinant cytoplasmic HER2 kinase expressed in Sf9 cells
NCI-N87 [3] = assay: Antiproliferative activity against human N87 cells; format: functional, cell-based
HT-29 = assay: Antiproliferative activity against human HT29 cells
Liver = assay: Metabolic stability in mouse liver microsomes assessed as rate of metabolism per mg protein at 3 uM after 10 mins; format: ADME, Microsome
Summary of the method: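 Test compound at 3 µM incubated 10 min with mouse liver microsomes plus NADPH. Rate of metabolism expressed as nmol min⁻¹ mg protein⁻¹.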

[4] = Antitumor activity against human GEO cells xenografted athymic mouse at 60 mg/kg, sc QD for 21 days; format: functional; settings: po, 504 h, read-out: TGI, in the assay text read “po QD” for “sc QD”
Summary of the method: (§1)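 Tumor cells were implanted subcutaneously in athymic mice and staged to about 100 mg before dosing, with drug given orally. […] Probability was assessed for median tumor weight at the end of treatment.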

A2780 = assay: Antiproliferative activity against human A2780 cells; format: functional, cell-based
[5] = biological target: Hepatocyte growth factor receptor (Homo sapiens, UniProt P08581); assay: Inhibition of Met kinase
Chain of Hepatocyte growth factor receptor (P08581 whole entry): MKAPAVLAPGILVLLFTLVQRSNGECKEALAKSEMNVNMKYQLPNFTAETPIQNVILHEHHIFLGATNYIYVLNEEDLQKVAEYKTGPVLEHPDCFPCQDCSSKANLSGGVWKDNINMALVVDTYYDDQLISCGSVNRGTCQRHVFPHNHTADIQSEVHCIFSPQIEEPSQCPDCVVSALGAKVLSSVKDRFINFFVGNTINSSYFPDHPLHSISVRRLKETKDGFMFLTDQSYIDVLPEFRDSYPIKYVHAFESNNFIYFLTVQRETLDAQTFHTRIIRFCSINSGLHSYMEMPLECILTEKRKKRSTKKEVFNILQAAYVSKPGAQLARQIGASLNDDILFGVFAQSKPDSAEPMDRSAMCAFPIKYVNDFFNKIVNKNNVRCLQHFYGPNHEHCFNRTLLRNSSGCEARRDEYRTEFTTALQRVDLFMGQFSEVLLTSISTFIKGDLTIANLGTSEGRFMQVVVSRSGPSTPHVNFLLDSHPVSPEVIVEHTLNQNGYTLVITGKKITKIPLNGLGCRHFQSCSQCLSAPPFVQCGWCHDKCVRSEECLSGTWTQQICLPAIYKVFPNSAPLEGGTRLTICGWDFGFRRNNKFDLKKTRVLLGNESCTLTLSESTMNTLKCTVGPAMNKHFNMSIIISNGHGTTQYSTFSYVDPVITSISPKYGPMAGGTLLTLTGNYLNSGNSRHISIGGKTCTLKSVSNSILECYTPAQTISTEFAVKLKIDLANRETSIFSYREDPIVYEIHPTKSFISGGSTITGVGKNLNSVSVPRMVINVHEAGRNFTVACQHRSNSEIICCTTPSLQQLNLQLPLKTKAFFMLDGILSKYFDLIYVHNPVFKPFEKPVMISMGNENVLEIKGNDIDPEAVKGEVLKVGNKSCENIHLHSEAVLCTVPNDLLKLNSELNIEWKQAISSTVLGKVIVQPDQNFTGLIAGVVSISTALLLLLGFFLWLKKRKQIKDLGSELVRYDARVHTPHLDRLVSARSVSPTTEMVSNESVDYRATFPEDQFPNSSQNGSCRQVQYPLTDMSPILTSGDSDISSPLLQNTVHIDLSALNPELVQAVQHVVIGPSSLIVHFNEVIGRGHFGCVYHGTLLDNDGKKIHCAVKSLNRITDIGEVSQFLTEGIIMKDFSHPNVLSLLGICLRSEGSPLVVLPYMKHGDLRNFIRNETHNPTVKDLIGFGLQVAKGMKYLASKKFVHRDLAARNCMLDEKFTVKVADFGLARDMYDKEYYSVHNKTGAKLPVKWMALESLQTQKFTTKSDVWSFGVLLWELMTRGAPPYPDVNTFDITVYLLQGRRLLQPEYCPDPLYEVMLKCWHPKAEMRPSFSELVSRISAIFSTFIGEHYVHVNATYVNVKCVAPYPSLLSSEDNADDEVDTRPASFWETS
Summary of the method: (§2)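 Kinase panel values are IC50s reported as the mean of at least three determinations, with variability around the mean under 15%.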

[6] = Inhibition of PKA; set-up: species or system Homo sapiens
Summary of the method: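 IC50 values are means of at least three determinations, with variability around the mean under 15%.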

[7] = Plasma concentration in BALB/C mouse at 50 mg/kg, po after 4 hrs; format: ADME, organism-based; set-up: dose 50 mg/kg, route oral
Summary of the method: (§3)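 Single oral 50 mg/kg dose in male Balb/C mice. AUC taken over 4 h, and plasma concentration measured at 4 h.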

[8] = Permeability across Caco-2 cell membrane; format: ADME, cell-based; settings: human, read-out: permeability
Mus musculus [9] = assay: Toxicity in mouse at 240 mg/kg, po; settings: in vivo
[10] = biological target: Tyrosine-protein kinase Lck (Homo sapiens, UniProt P06239); assay: Inhibition of LCK kinase
Chain of Tyrosine-protein kinase Lck (P06239 whole entry): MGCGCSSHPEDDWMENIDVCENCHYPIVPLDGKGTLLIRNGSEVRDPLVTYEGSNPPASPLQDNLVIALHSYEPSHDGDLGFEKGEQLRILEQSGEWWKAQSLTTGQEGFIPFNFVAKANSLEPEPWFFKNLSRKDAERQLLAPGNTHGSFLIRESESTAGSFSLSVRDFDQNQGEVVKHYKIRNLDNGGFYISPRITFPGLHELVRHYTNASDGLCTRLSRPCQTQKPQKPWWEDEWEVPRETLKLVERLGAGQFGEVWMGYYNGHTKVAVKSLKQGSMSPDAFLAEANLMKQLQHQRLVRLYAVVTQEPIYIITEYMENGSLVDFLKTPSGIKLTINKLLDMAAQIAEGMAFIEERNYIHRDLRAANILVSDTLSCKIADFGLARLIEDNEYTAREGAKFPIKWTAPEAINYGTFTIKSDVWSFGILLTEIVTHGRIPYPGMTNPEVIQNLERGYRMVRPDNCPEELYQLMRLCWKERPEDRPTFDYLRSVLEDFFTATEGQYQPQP
Summary of the method: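 IC50 is the mean of at least three determinations, with variability around the mean below 15%.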

[11] = biological target: Vascular endothelial growth factor receptor 2 (Homo sapiens, UniProt P35968); assay: Inhibition of VEGFR2
Summary of the method: as §2

[12] = Antitumor activity against human GEO cells xenografted athymic mouse at 240 mg/kg, sc QD for 21 days; format: functional; settings: po, 504 h, read-out: TGI, in the assay text read “po QD” for “sc QD”
Summary of the method: as §1

[13] = Fraction unbound (%) ligand in mouse serum at 10 uM by equilibrium dialysis; format: ADME, cell-free, Plasma
NCI-N87 [14] = assay: Antitumor activity against human N87 cells xenografted athymic mouse at 240 mg/kg, sc QD for 14 days; format: functional; settings: NCI-N87, po, 336 h, read-out: TGI, in the assay text read “po QD” for “sc QD”
Summary of the method: as §1

MAP kinase p38 = MAP kinase p38 (Homo sapiens, UniProt O15264+Q15759+Q16539+P53778); assay: Inhibition of p38 kinase; format: protein assay
Summary of the method: as §2

Mus musculus [15] = assay: Toxicity in mouse assessed as wieght loss at 240 mg/kg, po; settings: in vivo
NCI-N87 [16] = assay: Antitumor activity against human N87 cells xenografted athymic mouse at 120 mg/kg, sc QD for 14 days; format: functional; settings: NCI-N87, po, 336 h, read-out: TGI, in the assay text read “po QD” for “sc QD”
Summary of the method: as §1

NCI-N87 [17] = assay: Antitumor activity against human N87 cells xenografted athymic mouse at 30 mg/kg, sc QD for 14 days; format: functional; settings: NCI-N87, po, 336 h, read-out: TGI, in the assay text read “po QD” for “sc QD”
Summary of the method: as §1

[18] = biological target: T1, Receptor tyrosine-protein kinase erbB-2; assay: Inhibition of HER2 phosphorylation in human N87 cells; format: cell-based; settings: NCI-N87
Summary of the method: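 N87 human gastric carcinoma cells, which overexpress EGFR and HER2, were exposed to a range of compound concentrations for 1 h. Cell lysates were then Western blotted with anti-phosphotyrosine and anti-HER2 antibodies to follow HER2 phosphorylation.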

[19] = Antitumor activity against human GEO cells xenografted athymic mouse at 120 mg/kg, sc QD for 21 days; format: functional; settings: po, 504 h, read-out: TGI, in the assay text read “po QD” for “sc QD”
Summary of the method: as §1

Mus musculus [20] = assay: AUC in BALB/C mouse at 50 mg/kg, po after 4 hrs; format: ADME, organism-based, Plasma; set-up: time < 4 hr, dose 50 mg/kg, route oral; settings: in vivo
Summary of the method: as §3

NCI-N87 [21] = assay: Antitumor activity against human N87 cells xenografted athymic mouse at 60 mg/kg, sc QD for 14 days; format: functional; settings: NCI-N87, po, 336 h, read-out: TGI, in the assay text read “po QD” for “sc QD”
Summary of the method: as §1

[22] = Antitumor activity against human GEO cells xenografted athymic mouse at 30 mg/kg, sc QD for 21 days; format: functional; settings: po, 504 h, read-out: TGI, in the assay text read “po QD” for “sc QD”
Summary of the method: as §1

T1 sequence (P04626 whole entry): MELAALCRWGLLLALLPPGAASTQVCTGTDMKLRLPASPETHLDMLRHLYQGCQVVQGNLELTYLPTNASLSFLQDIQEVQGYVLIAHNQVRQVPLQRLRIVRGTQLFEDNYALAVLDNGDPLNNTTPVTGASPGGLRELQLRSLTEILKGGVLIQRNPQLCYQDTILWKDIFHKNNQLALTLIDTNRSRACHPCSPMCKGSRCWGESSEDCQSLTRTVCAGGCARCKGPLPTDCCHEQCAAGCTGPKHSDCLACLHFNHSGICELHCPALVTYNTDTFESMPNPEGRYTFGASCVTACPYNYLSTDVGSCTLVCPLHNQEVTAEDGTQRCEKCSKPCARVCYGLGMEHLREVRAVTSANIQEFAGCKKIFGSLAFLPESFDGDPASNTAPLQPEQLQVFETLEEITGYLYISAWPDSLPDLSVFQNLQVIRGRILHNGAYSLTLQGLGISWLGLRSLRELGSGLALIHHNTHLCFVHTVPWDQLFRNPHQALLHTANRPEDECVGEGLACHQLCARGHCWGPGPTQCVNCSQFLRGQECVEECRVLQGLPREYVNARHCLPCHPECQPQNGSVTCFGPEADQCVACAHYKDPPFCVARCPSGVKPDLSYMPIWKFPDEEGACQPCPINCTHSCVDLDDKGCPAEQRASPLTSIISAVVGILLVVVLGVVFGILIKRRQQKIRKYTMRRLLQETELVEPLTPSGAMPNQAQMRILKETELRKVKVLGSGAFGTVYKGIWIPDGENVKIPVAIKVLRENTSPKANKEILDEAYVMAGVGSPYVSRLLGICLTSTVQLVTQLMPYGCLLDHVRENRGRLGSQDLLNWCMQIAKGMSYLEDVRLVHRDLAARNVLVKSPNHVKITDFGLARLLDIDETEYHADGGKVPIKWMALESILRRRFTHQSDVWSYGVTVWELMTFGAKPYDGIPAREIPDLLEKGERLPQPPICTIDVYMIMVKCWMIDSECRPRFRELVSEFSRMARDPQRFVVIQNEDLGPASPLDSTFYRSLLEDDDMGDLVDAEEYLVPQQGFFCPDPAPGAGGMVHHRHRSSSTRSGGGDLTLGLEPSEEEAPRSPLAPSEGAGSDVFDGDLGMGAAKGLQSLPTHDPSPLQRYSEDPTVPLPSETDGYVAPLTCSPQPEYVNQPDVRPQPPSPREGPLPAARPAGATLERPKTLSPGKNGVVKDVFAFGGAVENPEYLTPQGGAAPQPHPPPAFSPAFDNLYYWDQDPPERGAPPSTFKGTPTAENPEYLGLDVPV
Chain of Epidermal growth factor receptor (P00533 whole entry): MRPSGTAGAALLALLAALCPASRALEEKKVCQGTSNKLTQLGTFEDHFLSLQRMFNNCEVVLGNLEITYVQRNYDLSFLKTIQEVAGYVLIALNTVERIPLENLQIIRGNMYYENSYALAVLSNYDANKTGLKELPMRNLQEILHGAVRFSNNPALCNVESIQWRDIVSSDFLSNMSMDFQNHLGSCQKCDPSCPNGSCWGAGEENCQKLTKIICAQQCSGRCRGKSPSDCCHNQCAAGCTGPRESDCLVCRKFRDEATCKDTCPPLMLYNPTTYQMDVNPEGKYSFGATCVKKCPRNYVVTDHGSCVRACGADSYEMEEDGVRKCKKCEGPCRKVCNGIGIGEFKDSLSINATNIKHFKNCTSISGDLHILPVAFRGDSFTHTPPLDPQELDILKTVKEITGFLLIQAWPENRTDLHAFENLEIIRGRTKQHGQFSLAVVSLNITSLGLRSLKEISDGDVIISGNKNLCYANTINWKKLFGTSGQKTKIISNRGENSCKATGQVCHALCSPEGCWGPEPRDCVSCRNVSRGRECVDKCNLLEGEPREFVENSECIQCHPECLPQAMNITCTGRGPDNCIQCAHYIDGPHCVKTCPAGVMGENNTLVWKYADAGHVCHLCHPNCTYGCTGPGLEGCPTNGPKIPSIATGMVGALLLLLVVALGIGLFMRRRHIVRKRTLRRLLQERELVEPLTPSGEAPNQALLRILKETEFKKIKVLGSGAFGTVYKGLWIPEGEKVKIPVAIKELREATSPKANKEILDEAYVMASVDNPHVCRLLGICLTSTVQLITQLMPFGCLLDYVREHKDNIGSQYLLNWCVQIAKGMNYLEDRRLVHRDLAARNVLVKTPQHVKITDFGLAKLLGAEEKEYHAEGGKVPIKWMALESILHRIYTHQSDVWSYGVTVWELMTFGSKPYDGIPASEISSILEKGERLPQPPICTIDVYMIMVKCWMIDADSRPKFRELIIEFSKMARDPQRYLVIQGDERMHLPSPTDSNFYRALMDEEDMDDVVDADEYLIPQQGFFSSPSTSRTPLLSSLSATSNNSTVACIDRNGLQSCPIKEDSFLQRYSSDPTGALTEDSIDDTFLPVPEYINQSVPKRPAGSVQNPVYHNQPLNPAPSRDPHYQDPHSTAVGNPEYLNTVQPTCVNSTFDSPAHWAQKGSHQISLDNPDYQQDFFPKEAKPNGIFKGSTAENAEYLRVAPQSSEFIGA

## c1ccc(Cn2ncc3cc(Nc4ncnn5ccc(COC[C@@H]6CNCCO6)c45)ccc32)nc1
[1]
  IC50: 0.5 µM
[2]
  IC50: 0.38 µM
NCI-N87 [3]
  IC50: 0.24 µM

## Cc1ccn2ncnc(Nc3ccc4c(cnn4Cc4cccc(F)c4)c3)c12
[1]
  IC50: 0.081 µM
[2]
  IC50: 0.088 µM
HT-29
  IC50: > 10 µM
Liver
  Stability: 0.14 nmol/min/mg
NCI-N87 [3]
  IC50: 0.38 µM

## COC(=O)COCc1ccn2ncnc(Nc3ccc4c(cnn4Cc4cccc(F)c4)c3)c12
[1]
  IC50: 0.46 µM
[2]
  IC50: 0.28 µM
NCI-N87 [3]
  IC50: 1.7 µM

## COCCOCc1ccn2ncnc(Nc3ccc4c(cnn4Cc4cccc(F)c4)c3)c12
[2]
  IC50: 0.42 µM

## CN(C)CCCOCc1ccn2ncnc(Nc3ccc4c(cnn4Cc4cccc(F)c4)c3)c12
[1]
  IC50: 0.62 µM
[2]
  IC50: 0.56 µM
Liver
  Stability: 0.12 nmol/min/mg

## OCc1ccn2ncnc(Nc3ccc4c(cnn4Cc4cccc(F)c4)c3)c12
[1]
  IC50: 0.12 µM
[2]
  IC50: 0.11 µM
HT-29
  IC50: > 10 µM
NCI-N87 [3]
  IC50: 7.4 µM

## Fc1cccc(Cn2ncc3cc(Nc4ncnn5ccc(COC[C@@H]6CNCCO6)c45)ccc32)c1
[4]
  inhibition in vivo at 60 mg/kg: 55%
A2780
  IC50: 8.7 µM
[5]
  IC50: 6.5 µM
[6]
  IC50: > 50 µM
[7]
  concentration at 4 h: 5.8 µM
[8]
  Papp: 64 nm/s
[1]
  IC50: 0.061 µM
Mus musculus [9]
  Activity: Non-toxic
[10]
  IC50: > 5 µM
[11]
  IC50: > 10 µM
[12]
  inhibition in vivo at 240 mg/kg: 91%
[13]
  fraction unbound at 10 µM: 0.026
NCI-N87 [14]
  inhibition in vivo at 240 mg/kg: 111%
MAP kinase p38
  IC50: > 50 µM
[2]
  IC50: 0.055 µM
Mus musculus [15]
  Activity: Non-toxic
NCI-N87 [16]
  inhibition in vivo at 120 mg/kg: 70%
NCI-N87 [17]
  inhibition in vivo at 30 mg/kg: 28%
[18]
  Activity: Dose-dependent effect
[19]
  inhibition in vivo at 120 mg/kg: 71%
Mus musculus [20]
  AUC: 29 µM·h
NCI-N87 [21]
  inhibition in vivo at 60 mg/kg: 51%
Liver
  Stability: 0.07 nmol/min/mg
NCI-N87 [3]
  IC50: 0.083 µM
[22]
  inhibition in vivo at 30 mg/kg: 21%

## c1cncc(Cn2ncc3cc(Nc4ncnn5ccc(COC[C@@H]6CNCCO6)c45)ccc32)c1
[1]
  IC50: 0.81 µM
[2]
  IC50: 0.41 µM
NCI-N87 [3]
  IC50: 0.55 µM

## C[C@@H](c1cccc(F)c1)n1ncc2cc(Nc3ncnn4ccc(COC[C@@H]5CNCCO5)c34)ccc21
[1]
  IC50: 0.4 µM
[2]
  IC50: 0.51 µM

## NCCCOCc1ccn2ncnc(Nc3ccc4c(cnn4Cc4cccc(F)c4)c3)c12
A2780
  IC50: 7.4 µM
[1]
  IC50: 0.064 µM
[2]
  IC50: 0.06 µM
Liver
  Stability: 0.01 nmol/min/mg
NCI-N87 [3]
  IC50: 0.64 µM

## NC(=O)COCc1ccn2ncnc(Nc3ccc4c(cnn4Cc4cccc(F)c4)c3)c12
A2780
  IC50: > 10 µM
[1]
  IC50: 0.14 µM
[2]
  IC50: 0.11 µM
NCI-N87 [3]
  IC50: 1.7 µM

## Fc1cccc(COc2ccc(Nc3ncnn4ccc(COC[C@@H]5CNCCO5)c34)cc2Cl)c1
NCI-N87 [3]
  IC50: 0.61 µM

## Fc1cccc(Cn2ncc3cc(Nc4ncnn5ccc(COCC6CCNCC6)c45)ccc32)c1
A2780
  IC50: 4.9 µM
[1]
  IC50: 0.13 µM
[2]
  IC50: 0.12 µM
NCI-N87 [3]
  IC50: 0.72 µM

## Cc1ccn2ncnc(Nc3ccc4c(cnn4Cc4ccccc4)c3)c12
[1]
  IC50: 0.086 µM
[2]
  IC50: 0.11 µM

## Cc1ccn2ncnc(Nc3ccc(F)c(Cl)c3)c12
[2]
  IC50: > 1 µM

## Fc1cccc(Cn2ncc3cc(Nc4ncnn5ccc(COC[C@@H]6COCCN6)c45)ccc32)c1
A2780
  IC50: > 10 µM
[1]
  IC50: 0.64 µM
[2]
  IC50: 0.59 µM
NCI-N87 [3]
  IC50: 3 µM

## C[C@H](c1ccccc1)n1ncc2cc(Nc3ncnn4ccc(COC[C@@H]5CNCCO5)c34)ccc21
[1]
  IC50: 0.12 µM
[2]
  IC50: 0.13 µM
NCI-N87 [3]
  IC50: 0.66 µM

## Fc1cccc(Cn2ncc3cc(Nc4ncnn5ccc(COC6CCNCC6)c45)ccc32)c1
A2780
  IC50: 6 µM
[1]
  IC50: 0.073 µM
[2]
  IC50: 0.07 µM
Liver
  Stability: 0.02 nmol/min/mg
NCI-N87 [3]
  IC50: 0.33 µM

## NCCCCOCc1ccn2ncnc(Nc3ccc4c(cnn4Cc4cccc(F)c4)c3)c12
[1]
  IC50: 0.16 µM
[2]
  IC50: 0.13 µM

## Cc1ccn2ncnc(Nc3ccc(OCc4cccc(F)c4)c(Cl)c3)c12
[1]
  IC50: 0.25 µM
[2]
  IC50: 0.43 µM

## Fc1cccc(Cn2ncc3cc(Nc4ncnn5ccc(COCC6CNCCOC6)c45)ccc32)c1 (stereo not drawn)
A2780
  IC50: > 10 µM
[1]
  IC50: 0.21 µM
[2]
  IC50: 0.14 µM
NCI-N87 [3]
  IC50: 2 µM

## COCc1ccn2ncnc(Nc3ccc4c(cnn4Cc4cccc(F)c4)c3)c12
[1]
  IC50: 0.34 µM
[2]
  IC50: 0.42 µM
Liver
  Stability: 0.24 nmol/min/mg

## C[C@@H](c1ccccc1)n1ncc2cc(Nc3ncnn4ccc(COC[C@@H]5CNCCO5)c34)ccc21
[1]
  IC50: 0.69 µM
[2]
  IC50: 0.85 µM
NCI-N87 [3]
  IC50: 2.2 µM

## Fc1cccc(Cn2ncc3cc(Nc4ncnn5ccc(COC[C@H]6CNCCO6)c45)ccc32)c1
A2780
  IC50: > 10 µM
[1]
  IC50: 0.083 µM
[2]
  IC50: 0.06 µM
NCI-N87 [3]
  IC50: 0.13 µM

## Fc1cccc(Cn2ncc3cc(Nc4ncnn5ccc(COC[C@H]6CCCNC6)c45)ccc32)c1
A2780
  IC50: 7.4 µM
[1]
  IC50: 0.19 µM
[2]
  IC50: 0.17 µM
NCI-N87 [3]
  IC50: 0.98 µM

## C[C@H](c1cccc(F)c1)n1ncc2cc(Nc3ncnn4ccc(COC[C@@H]5CNCCO5)c34)ccc21
[1]
  IC50: 0.068 µM
[2]
  IC50: 0.041 µM
NCI-N87 [3]
  IC50: 0.13 µM

## Cc1ccn2ncnc(Nc3ccc4c(cnn4Cc4ccccn4)c3)c12
[1]
  IC50: 0.2 µM
[2]
  IC50: 0.31 µM

## NCCOCc1ccn2ncnc(Nc3ccc4c(cnn4Cc4cccc(F)c4)c3)c12
A2780
  IC50: 8.3 µM
NCI-N87 [3]
  IC50: 1.7 µM

## O=C(O)COCc1ccn2ncnc(Nc3ccc4c(cnn4Cc4cccc(F)c4)c3)c12
A2780
  IC50: > 10 µM
[1]
  IC50: 0.03 µM
[2]
  IC50: 0.018 µM
NCI-N87 [3]
  IC50: > 10 µM

## Cc1ccn2ncnc(Nc3ccc4[nH]ncc4c3)c12
[1]
  IC50: 0.21 µM
[2]
  IC50: > 1 µM

## COc1cn2ncnc(Nc3ccc4c(cnn4Cc4cccc(F)c4)c3)c2c1COC[C@@H]1CNCCO1
[1]
  IC50: 0.43 µM
[2]
  IC50: 0.25 µM
NCI-N87 [3]
  IC50: 3.4 µM

## Cc1ccn2ncnc(Nc3ccc4c(cnn4Cc4cccnc4)c3)c12
[1]
  IC50: 1.8 µM
[2]
  IC50: 0.25 µM

Reference: ChEMBL document CHEMBL1139130, “New C-5 substituted pyrrolotriazine dual inhibitors of EGFR and HER2 protein tyrosine kinases” (Bioorg Med Chem Lett, 2007)
